# The list is not random: actives were taken first. Their share in the collection is about 2.6%.
# Vif inh = inhibitors of HIV Vif | HEK293T cells, Vif self-association by quenched fluorescence, imaging, 24 h | inhibition, % at 7.49 µM | actives 0.35% (n = 340,000); in the data active = inhibition above about 50%, passing the limit was not always enough; inconclusive = no clear call, values can overlap the other calls; inactive = below about 31%
# esBAF inh = inhibitors of esBAF chromatin remodeling in mouse ES cells. Bmi1-luciferase knock-in reporter, 24 h; 100% = twice the neutral-well signal. reporter increase, % at 12.5 µM. actives 2% (n = 350,000); in the data active = activation above about 40%; inconclusive = no clear call, values can overlap the other calls;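 also: 0% = median of the plate's neutral control wells and 100% = double that signal; a rise in the Bmi1 reporter signal indicates esBAF inhibition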
# XiGFP reactiv = X-chromosome reactivation activator | XiGFP mouse fibroblasts, % GFP-positive cells imaging, 3 d; cells co-treated with 5-aza-dC sensitizer; scaled so ellipticine positive control = 100% | activation, % at 7.58 µM | actives 0.055% (n = 360,000);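 active = mean normalized replicate activation at least 10% and every replicate at or above 10%; inconclusive = only one of the two criteria met; inactive = mean below 10% and not all replicates reach 10%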;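 also: 0% = median of on-plate neutral control wells and 100% = ellipticine 6 µM median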
#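 Material: XiGFP fibroblasts, SV40-immortalized; Buffer or medium: DMEM containing 5-aza-dC; Compound dosing: single point; Times: 3 days compound exposure.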
# Wnt act = activates Wnt/beta-catenin signaling in a reporter cell assay. actives 1.2% (n = 300,000). AID 743398. activator, plate reader. activation, % at 9.35 µM; in the data active = activation above about 30%, passing the limit was not always enough; inconclusive = no clear call, values can overlap the other calls;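 also: 0% = neutral control wells and 100% = positive control wells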
# MITF act = MITF TRPM1 promoter activation in melanoma cells | SK-MEL-5 TRPM1-promoter luciferase, 24 h; % of positive control, neutral wells = 0 | activation, % at 12.5 µM | actives 0.75% (n = 300,000);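 active = mean activation of at least 80% with every replicate also reaching 80%; inconclusive = mean reaches 80% but some replicate falls short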;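 also: 0% = neutral control wells and 100% = parthenolide positive control wells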
# The depositor's hits bear a star; u = inconclusive; x = no result shown.
SMILES,Vif inh,esBAF inh,XiGFP reactiv,Wnt act,MITF act
C[C@H]1CN(C)C(=O)Cc2cc(N)ccc2O[C@@H]1CN(C)S(C)(=O)=O,x,x,0,x,x
CN(CCOc1ccccc1)C(=O)c1ccc2c(c1)OCO2,-10,43*,0,-2,68
CC(C)C#Cc1ccc([C@@H]2[C@@H](CO)N3C(=O)CN(C(=O)Cc4ccccc4)C[C@H]23)cc1,x,x,0,x,x
COc1cc(C(=O)N/N=C/c2sccc2C)cc(OC)c1OC,75*,x,1,-19,-49
Cc1csc(Nc2cccc3ccccc23)n1,x,x,0,-2,23
COC(=O)c1ccc(NC(=S)Nc2ccccn2)cc1,-2,58*,x,x,112*
Cc1ccc(NC(=O)Nc2ccnc(-c3cccnc3)n2)cc1,-2,x,0,55*,-3
C[C@H](CO)N1C[C@H](C)[C@H](CN(C)C(=O)Nc2ccc3c(c2)OCO3)OCc2ccccc2-c2c(n(C)c3ccccc23)C1=O,x,93*,0,x,x
CC(C)OC(=O)Cc1nc2sc(-c3ccccc3)cc2c(=O)[nH]1,-11,49*,0,12,x
Nc1c(-c2ccccc2)cnn1-c1cccc(C(F)(F)F)c1,3,54*,x,x,56
CCn1nc(C(=O)OCC(=O)Nc2nc(-c3ccc(OC)cc3)cs2)c2ccccc2c1=O,18,57*,0,x,68
O=C(Nc1ccccn1)Nc1cccs1,1,55*,x,x,56
CCC(C)c1ccc(OCC(=O)Nc2ccc3[nH]c(=O)[nH]c3c2)cc1 (stereo not drawn),2,x,0,-9,-1
COc1ccc(NC(=S)N2CCC(c3ccccc3)C2)cc1 (stereo not drawn),0,u,0,u,108*
Cc1cc(C)c(C#N)c(SCC(=O)Nc2cc(C)on2)n1,-2,82*,0,2,u
O=C(Nc1cccnc1)c1cc(-c2ccc(Cl)cc2Cl)on1,5,-1,0,43*,12
O=C(CN1C(=O)S/C(=C\C=C\c2ccccc2)C1=O)Nc1ccccc1C(=O)O,6,x,0,2,5
C/C=C/c1ccc2c(c1)O[C@H](CN(C)C(=O)C1CCOCC1)[C@H](C)CN([C@@H](C)CO)S2(=O)=O,x,-2,-1,x,x
C[C@@H]1CCCCO[C@@H](CN(C)Cc2ccccc2)[C@@H](C)CN([C@@H](C)CO)C(=O)c2cc(NS(=O)(=O)c3cccs3)ccc2O1,x,5,0,x,x
C[C@H]1CN([C@@H](C)CO)C(=O)c2cc(NC(=O)CCCN(C)C)ccc2O[C@@H]1CN(C)CC1CC1,x,-3,-1,x,x
CC1CCc2nc(/C(C#N)=C/c3cccnc3)sc2C1 (stereo not drawn),1,x,0,x,85*
CCC(=O)N1C[C@@H](C)[C@@H](OC)CN(C)C(=O)c2cc(NC(=O)Nc3cccc(F)c3)ccc2OC[C@H]1C,x,2,1,x,x
Oc1cccc(-c2nc3ccc4ccccc4c3c3c2CCC3)c1,-16,x,x,x,93*
C[C@@H]1CN([C@@H](C)CO)C(=O)c2cc(NC(=O)Nc3ccc(F)cc3)ccc2O[C@@H](C)CCCCO[C@@H]1CN(C)C(=O)Cc1ccccc1,x,-9,-1,x,x
CCOc1ccc(OCCSc2nc3ccccc3o2)cc1,3,x,x,x,12
SMILES,Vif inh,esBAF inh,XiGFP reactiv,Wnt act,MITF act
CN(Cc1nc(CCc2ccccc2)no1)Cc1cccs1,2,18,40*,8,20
COc1ccc(COc2cccnc2N)cc1,23,31,0,5,24
O=C(C[C@@H]1CC[C@@H](NC(=O)CC2CC2)[C@H](CO)O1)NCc1ccc(Cl)cc1,x,-12,0,x,x
CCCCN1CCc2c([nH]c3c(C)cccc23)C1=O,1,x,x,27,92*
O=C(CSc1ncccn1)NC(=O)NCc1ccco1,-6,-6,0,36*,-12
COc1cc2ccccc2nn1,1,x,0,3,5
Nc1ccccc1C#Cc1ccccc1,-4,69*,0,39*,133*
CO[C@H]1CN(C)C(=O)c2cc(NC(=O)NC3CCCC3)ccc2OC[C@@H](C)NC[C@H]1C,x,x,1,x,x
O=C(Cc1ccccc1)Nc1nnc(-c2cccs2)s1,-6,52*,x,27,77
CCc1nc(NCc2ccccn2)c2oc3ccccc3c2n1,-16,-21,x,x,-9
C[C@@H]1CN([C@@H](C)CO)C(=O)c2cc(NS(=O)(=O)c3ccc(F)cc3)ccc2O[C@@H](C)CCCCO[C@@H]1CN(C)Cc1ccc2c(c1)OCO2,x,4,0,x,x
COc1cc(OC)c2c(c1)O/C(=C\c1ccccc1)C2=O,33,58*,0,-1,x
COc1ccccc1/C=C/C(=O)NC(=S)Nc1ccccn1,-3,31,0,6,x
O=C(O)c1ccc(N/N=C/c2cc3c(cc2[N+](=O)[O-])OCO3)cc1,9,67*,0,-2,-24
Cc1ccc(S(=O)(=O)Nc2cccc3c2O[C@H](CN(C)S(=O)(=O)c2cn(C)cn2)[C@@H](C)CN([C@H](C)CO)C3=O)cc1,x,0,0,x,x
CCOc1ccc(-c2cc(C(=O)NCCCn3ccnc3)c3cc(Br)ccc3n2)cc1,61*,-13,1,4,-69
CCNc1nc(-c2ccc(Cl)cc2)cs1,-1,90*,x,x,111*
Cc1cc(C)c(C#N)c(N2CCSCC2)n1,9,-8,x,62*,14
CNc1ncc(C(=O)c2ccc(Cl)cc2)s1,8,36,x,x,x
COc1ccc(/C(C)=N/Nc2cccc(C(=O)O)c2)cc1OC,7,53*,0,5,8
Clc1ccc(N2CCN(c3cnc4ccccc4n3)CC2)cc1,2,45*,x,x,39
COc1ccc(CC(=O)Nc2ccc(-c3cn4cccc(C)c4n3)cc2)cc1OC,-5,7,x,x,-9
COC(=O)Nc1sc2c(c1C(N)=O)CCC(C)C2 (stereo not drawn),-4,x,0,1,6
C[C@@H]1CN([C@H](C)CO)C(=O)c2cc(C#C[C@@H](C)O)cnc2O[C@@H]1CN(C)C(=O)Nc1ccc(F)cc1,x,-3,-1,x,x
OC[C@@H]1[C@@H](c2ccccc2)C2(CN(Cc3nccs3)C2)N1Cc1cccnc1,x,x,0,x,x
C[C@H](CO)N1C[C@H](C)[C@H](CN(C)C(=O)Cc2ccccc2)Oc2ncc(C#CCN(C)C)cc2C1=O,x,0,-1,x,x
O=C(COc1ccccc1[N+](=O)[O-])N/N=C/c1cccc(OC(=O)c2ccc3c(c2)OCO3)c1,3,x,0,29,95*
CC(C)(C)c1ccc(OCc2ccc(C(=O)Nc3cccnc3)o2)cc1,-7,63*,0,u,5
Cc1ccc2[nH]cc(CCNC(=O)Nc3ccccc3)c2c1,-8,-5,x,x,-3

# Source: PubChem BioAssay
